Source: publication PMC11348385 (RSC Advances, 2024)
“And” between values parts separate entries of the source, which are not always exact repeats. Equal values may be shown once.

Columns and labels:
[1] = system: MCF-7 cell line; assay: MTT colorimetric cytotoxicity assay, MCF-7; type: cell-based, human; details: for IC50: Homo sapiens, MCF7, 72 h, read-out: IC50 MCF-7; for Selectivity index: folds more toxic regarding MCF-7 than VERO cells: VERO vs MCF-7; for selectivity class against MCF-7: high SI ≥ 5, moderate SI > 2, low SI < 2, vs VERO
[2] = system: HepG2 cell line; assay: MTT colorimetric cytotoxicity assay, HepG2; type: cell-based, human; details: for IC50: Homo sapiens, HepG2, 72 h, read-out: IC50 HepG2; for Selectivity index: folds toxic in HepG2 than in VERO cells: VERO vs HepG2; for selectivity class against HepG2: high SI ≥ 5, moderate SI > 2, low SI < 2, vs VERO
[3] = biological target: VEGFR-2 (Homo sapiens, UniProt P35968); assay: In vitro VEGFR-2 kinase assay; type: biochemical
VEGFR-2, sequence (P35968 20-1356): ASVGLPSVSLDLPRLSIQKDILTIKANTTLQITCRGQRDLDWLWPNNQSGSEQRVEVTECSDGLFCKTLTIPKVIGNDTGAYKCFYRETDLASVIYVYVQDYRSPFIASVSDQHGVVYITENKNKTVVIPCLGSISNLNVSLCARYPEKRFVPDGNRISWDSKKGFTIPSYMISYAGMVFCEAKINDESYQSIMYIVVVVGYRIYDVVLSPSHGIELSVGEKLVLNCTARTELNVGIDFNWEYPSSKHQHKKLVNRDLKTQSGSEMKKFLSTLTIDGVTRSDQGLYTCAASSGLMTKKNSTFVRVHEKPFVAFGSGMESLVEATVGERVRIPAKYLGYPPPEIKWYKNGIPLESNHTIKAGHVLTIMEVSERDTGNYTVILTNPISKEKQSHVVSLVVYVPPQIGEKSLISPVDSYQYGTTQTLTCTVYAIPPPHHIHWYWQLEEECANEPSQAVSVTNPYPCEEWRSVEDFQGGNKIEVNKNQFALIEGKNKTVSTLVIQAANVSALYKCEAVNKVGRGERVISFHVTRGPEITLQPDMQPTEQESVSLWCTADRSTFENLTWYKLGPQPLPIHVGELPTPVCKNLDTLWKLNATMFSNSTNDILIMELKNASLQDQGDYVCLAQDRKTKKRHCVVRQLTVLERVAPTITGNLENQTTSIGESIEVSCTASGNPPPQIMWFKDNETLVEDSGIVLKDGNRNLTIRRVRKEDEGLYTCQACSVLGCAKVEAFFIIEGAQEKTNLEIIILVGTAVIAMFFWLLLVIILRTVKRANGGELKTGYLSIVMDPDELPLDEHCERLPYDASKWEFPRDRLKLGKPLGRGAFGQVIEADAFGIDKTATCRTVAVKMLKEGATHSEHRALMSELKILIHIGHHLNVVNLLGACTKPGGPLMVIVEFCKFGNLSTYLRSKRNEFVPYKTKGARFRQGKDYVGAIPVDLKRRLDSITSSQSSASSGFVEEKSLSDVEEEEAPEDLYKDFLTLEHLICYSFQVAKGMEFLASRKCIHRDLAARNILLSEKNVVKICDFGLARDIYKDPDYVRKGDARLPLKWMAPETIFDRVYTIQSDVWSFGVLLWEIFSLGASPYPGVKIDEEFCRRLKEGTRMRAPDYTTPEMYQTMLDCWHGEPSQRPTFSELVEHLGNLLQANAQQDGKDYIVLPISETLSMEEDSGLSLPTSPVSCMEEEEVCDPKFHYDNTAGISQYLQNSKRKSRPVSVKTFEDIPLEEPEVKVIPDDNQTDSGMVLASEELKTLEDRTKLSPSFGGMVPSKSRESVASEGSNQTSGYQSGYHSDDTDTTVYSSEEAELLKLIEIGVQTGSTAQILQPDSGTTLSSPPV

[4] = system: Bcl-2; assay: Bcl-2 expression level in MCF-7 cells; type: cell-based, human; details: MCF-7, IC50 of 4b, 24 h, mean ± SEM
[5] = system: MCF-7 cells; assay: Cell cycle distribution; type: cell-based, human; details: MCF-7, 2.3 μM 4b, 24 h, mean ± SEM
How it was run: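 MCF-7 cells treated with 2.3 μM test compound for 24 h, harvested and stained with propidium iodide. DNA content was analysed for distribution across G1, S and G2/M phases, with an untreated control alongside. Values are mean ± SEM of three independent experiments.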

[6] = system: BAX; assay: BAX expression level in MCF-7 cells; type: cell-based, human; details: MCF-7, IC50 of 4b
How it was run: (§1)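 Test compound given to MCF-7 cells for 24 h; Bax and Bcl-2 expression levels then determined. Each is expressed as fold change versus untreated control cells, and the Bax/Bcl-2 ratio is calculated from these fold changes.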

[7] = system: BAX/Bcl-2 ratio; assay: BAX/Bcl-2 ratio in MCF-7 cells; type: cell-based, human; details: MCF-7, IC50 of 4b
How it was run: as §1

[8] = system: MCF-7 cells; assay: Annexin V / propidium iodide double staining apoptosis assay; type: cell-based, human; details: MCF-7, IC50 of 4b, 24 h

SMILES | IC50 [1] [nM] | Selectivity index: folds more toxic regarding MCF-7 than VERO cells [1] [folds] | selectivity class against MCF-7 [1] | IC50 [2] [nM] | Selectivity index: folds toxic in HepG2 than in VERO cells [2] [folds] | IC50 [3] [nM] | other results
Clc1ccc(-c2nnc(Nc3ccc(C4=NNC(c5ccccc5)C4)cc3)c3ccccc23)cc1 (stereo not drawn) [Compound 3a, 4-(4-Chlorophenyl)-N-(4-(5-phenyl-4,5-dihydro-1H-pyrazol-3-yl)phenyl)phthalazin-1-amine] | 1160 ± 10 | 4.09 | moderate selectivity | 1270 ± 30 | 3.74 | 1250 ± 50 | selectivity class against HepG2 [2]: moderate selectivity
Clc1ccc(-c2nnc(Nc3ccc(C4=NNC(c5ccc(Cl)cc5)C4)cc3)c3ccccc23)cc1 (stereo not drawn) [Compound 3b, 4-(4-Chlorophenyl)-N-(4-(5-(4-chlorophenyl)-4,5-dihydro-1H-pyrazol-3-yl)phenyl)phthalazin-1-amine] | 830 ± 20 | 5.12 |  |  | 5.31 | 800 ± 50 | 
Oc1ccccc1C1CC(c2ccc(Nc3nnc(-c4ccc(Cl)cc4)c4ccccc34)cc2)=NN1 (stereo not drawn) [Compound 3c, 2-(3-[4-{(4-[4-Chlorophenyl]phthalazin-1-yl)amino}phenyl]-4,5-dihydro-1H-pyrazol-5-yl)phenol] | 880 ± 30 | 4.67 | moderate selectivity | 1250 ± 20 | 3.29 | 840 ± 50 | selectivity class against HepG2 [2]: moderate selectivity
Oc1ccc(C2CC(c3ccc(Nc4nnc(-c5ccc(Cl)cc5)c5ccccc45)cc3)=NN2)cc1 (stereo not drawn) [Compound 3d, 4-(3-[4-{(4-[4-Chlorophenyl]phthalazin-1-yl)amino}phenyl]-4,5-dihydro-1H-pyrazol-5-yl)phenol] | 740 ± 10 | 5.88 |  | 150 | 29.00 | 700 ± 50 | 
COc1ccc(C2CC(c3ccc(Nc4nnc(-c5ccc(Cl)cc5)c5ccccc45)cc3)=NN2)cc1 (stereo not drawn) [Compound 3e, 4-(4-Chlorophenyl)-N-(4-[5-{4-methoxyphenyl}-4,5-dihydro-1H-pyrazol-3-yl]phenyl)phthalazin-1-amine] | 80 ± 10 | 40.25 |  |  | 16.95 | 120 ± 20 | 
O=c1nc(-c2ccc(Nc3nnc(-c4ccc(Cl)cc4)c4ccccc34)cc2)cc(-c2ccccc2)[nH]1 [Compound 4a, 4-(4-[{4-(4-Chlorophenyl)phthalazin-1-yl}amino]phenyl)-6-phenylpyrimidin-2(1H)-one] |  | 25.00 |  | 290 ± 10 | 13.79 | 150 ± 30 | 
O=c1nc(-c2ccc(Nc3nnc(-c4ccc(Cl)cc4)c4ccccc34)cc2)cc(-c2ccc(Cl)cc2)[nH]1 [Compound 4b, 6-(4-Chlorophenyl)-4-(4-[{4-(4-chlorophenyl)phthalazin-1-yl}amino]phenyl)pyrimidin-2(1H)-one] | 60 ± 10 | 50.00 |  | 60 ± 10 | 50.00 | 90 ± 20 | Gene expression fold change Bcl-2 [4]: 0.374 ± 0.02; DNA content % G1 [5]: 53.96 ± 2.15%; DNA content % S [5]: 39.12 ± 1.92%; boost of Bax level vs control [6]: approximately 3 folds; Gene expression fold change BAX ([6]; 24 h, mean ± SEM): 3.3282 ± 0.67; boost of Bax/Bcl2 ratio compared to the control [7]: approximately 8 folds; Gene expression fold change BAX/Bcl-2 ratio ([7]; 24 h, mean ± SEM): 8.25 ± 0.71; early apoptosis, folds over the control [8]: more than 25 folds; % Apoptosis Early ([8]; mean ± SEM): 15.06% and 15.06 ± 0.91%; % Apoptosis Late ([8]; mean ± SEM): 6.72 ± 0.31%; % Necrosis ([8]; mean ± SEM): 4.66% and 4.66 ± 0.19%
S=c1nc(-c2ccc(Nc3nnc(-c4ccc(Cl)cc4)c4ccccc34)cc2)cc(-c2ccccc2)[nH]1 [Compound 5a, 4-(4-[{4-(4-Chlorophenyl)phthalazin-1-yl}amino]phenyl)-6-phenylpyrimidin-2(1H)-thione] | 860 ± 10 | 4.79 | moderate selectivity | 800 ± 20 | 5.15 | 750 ± 50 | 
S=c1nc(-c2ccc(Nc3nnc(-c4ccc(Cl)cc4)c4ccccc34)cc2)cc(-c2ccc(Cl)cc2)[nH]1 [Compound 5b, 6-(4-Chlorophenyl)-4-(4-[{4-(4-chlorophenyl)phthalazin-1-yl}amino]phenyl)pyrimidin-2(1H)-thione] | 110 ± 10 | 28.64 |  | 150 ± 10 | 21.00 | 130 ± 30 | 
CNC(=O)c1cc(Oc2ccc(NC(=O)Nc3ccc(Cl)c(C(F)(F)F)c3)cc2)ccn1 [Sorafenib, sorafenib, reference compound] | 50 ± 10 |  |  | 30 ± 10 |  |  | 
